In brackets after ≈: the same amount, converted by molar mass.
How the values were obtained:
Format in all cases: functional
Escherichia coli = assay: Antibacterial activity against Escherichia coli ATCC 10536 after 24 hrs by broth microdilution method; conditions: ATCC 10536, 24 h
In short: (§1)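 Broth dilution in Mueller-Hinton broth. Tubes inoculated at 10⁵ cfu/mL and incubated 37 °C for 24 h. MIC taken as lowest concentration completely inhibiting growth. Media and media-plus-DMSO growth controls; ciprofloxacin and norfloxacin as reference standards.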

Saccharomyces cerevisiae = assay: Antifungal activity against Saccharomyces cerevisiae ATCC 9763 after 24 hrs by broth microdilution method; conditions: ATCC 9763, 24 h
Aspergillus niger = assay: Antifungal activity against Aspergillus niger ATCC 6275 after 24 hrs by broth microdilution method; conditions: ATCC 6275, 24 h
Pseudomonas aeruginosa = assay: Antibacterial activity against Pseudomonas aeruginosa ATCC 10145 after 24 hrs by broth microdilution method; conditions: ATCC 10145, 24 h; in short: as §1
Staphylococcus aureus = assay: Antibacterial activity against Staphylococcus aureus ATCC 11632 after 24 hrs by broth microdilution method; conditions: ATCC 11632, 24 h; in short: as §1
Enterococcus faecalis = assay: Antibacterial activity against Streptococcus faecalis ATCC 14506 after 24 hrs by broth microdilution method; conditions: ATCC 14506, 24 h; in short: as §1
Candida tropicalis = assay: Antifungal activity against Candida tropicalis ATCC 1369 after 24 hrs by broth microdilution method; conditions: ATCC 1369, 24 h
[1] = tested on: Mycobacterium tuberculosis; assay: Antimycobacterial activity against Mycobacterium tuberculosis H37Rv after 21 days by broth dilution assay; conditions: 504 h
In short: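 Frozen culture in Middlebrook 7H9 broth with 10% albumin-dextrose-catalase and 0.2% glycerol, thawed and diluted in broth to 10⁵ cfu/mL. Compounds dissolved in DMSO, twofold diluted in broth; final DMSO 1.3%. Tubes inoculated, incubated at 37 °C. Growth compared visually against drug-free and drug- and inoculum-free controls and isoniazid. MIC = lowest concentration inhibiting ≥99% of the starting bacterial population.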

Klebsiella pneumoniae = assay: Antibacterial activity against Klebsiella pneumoniae ATCC 10031 after 24 hrs by broth microdilution method; conditions: ATCC 10031, 24 h; in short: as §1
Bacillus subtilis = assay: Antibacterial activity against Bacillus subtilis ATCC 60511 after 24 hrs by broth microdilution method; conditions: ATCC 60511, 24 h; in short: as §1

| Structure (SMILES) | MIC (Escherichia coli) [µg/mL] | MIC (Saccharomyces cerevisiae) [µg/mL] | MIC (Aspergillus niger) [µg/mL] | MIC (Pseudomonas aeruginosa) [µg/mL] | MIC (Staphylococcus aureus) [µg/mL] | MIC (Enterococcus faecalis) [µg/mL] | MIC (Candida tropicalis) [µg/mL] | MIC [1] [µg/mL] | MIC (Klebsiella pneumoniae) [µg/mL] | MIC (Bacillus subtilis) [µg/mL] |
| --- | --- | --- | --- | --- | --- | --- | --- | --- | --- | --- |
| CC(C)c1csc(-c2nnc3n2N=C(c2ccccc2)CS3)n1 | 125 (≈ 366 µM) | 62.5 (≈ 183 µM) | 62.5 (≈ 183 µM) | 62.5 (≈ 183 µM) | 125 (≈ 366 µM) | 125 (≈ 366 µM) | 125 (≈ 366 µM) | 125 (≈ 366 µM) | 125 (≈ 366 µM) | 62.5 (≈ 183 µM) |
| Cc1ccc(C2=Nn3c(nnc3-c3nc(C(C)C)cs3)SC2)cc1 | 8 (≈ 22.5 µM) | 62.5 (≈ 176 µM) | 31.2 (≈ 87.9 µM) | 8 (≈ 22.5 µM) | 16 (≈ 45 µM) | 31.2 (≈ 87.9 µM) | 31.2 (≈ 87.9 µM) | 16 (≈ 45 µM) | 8 (≈ 22.5 µM) | 31.2 (≈ 87.9 µM) |
| CC(C)c1csc(-c2nnc3n2N=C(c2ccc(O)cc2)CS3)n1 | 31.2 (≈ 87.4 µM) | 16 (≈ 44.8 µM) | 31.2 (≈ 87.4 µM) | 62.5 (≈ 175 µM) | 62.5 (≈ 175 µM) | 31.2 (≈ 87.4 µM) | 31.2 (≈ 87.4 µM) | 125 (≈ 350 µM) | 16 (≈ 44.8 µM) | 31.2 (≈ 87.4 µM) |
| CC(C)c1csc(-c2nnc3n2N=C(c2ccc(Cl)cc2)CS3)n1 | 125 (≈ 333 µM) | 16 (≈ 42.6 µM) | 31.2 (≈ 83.1 µM) | 16 (≈ 42.6 µM) | 125 (≈ 333 µM) | 8 (≈ 21.3 µM) | 62.5 (≈ 166 µM) | 16 (≈ 42.6 µM) | 16 (≈ 42.6 µM) | 8 (≈ 21.3 µM) |
| CC(C)c1csc(-c2nnc3n2N=C(c2ccc([N+](=O)[O-])cc2)CS3)n1 | 16 (≈ 41.4 µM) | 16 (≈ 41.4 µM) | 62.5 (≈ 162 µM) | 125 (≈ 323 µM) | 125 (≈ 323 µM) | 125 (≈ 323 µM) | 31.2 (≈ 80.9 µM) | 31.2 (≈ 80.9 µM) | 31.2 (≈ 80.9 µM) | 16 (≈ 41.4 µM) |
| CC(C)c1csc(-c2nnc3n2N=C(c2ccc(Br)cc2)CS3)n1 | 31.2 (≈ 74.3 µM) | 62.5 (≈ 149 µM) | 125 (≈ 297 µM) | 62.5 (≈ 149 µM) | 125 (≈ 297 µM) | 31.2 (≈ 74.3 µM) | 31.2 (≈ 74.3 µM) | 62.5 (≈ 149 µM) | 16 (≈ 38.1 µM) | 31.2 (≈ 74.3 µM) |
| CC(C)c1csc(-c2nnc3n2NC(c2ccccc2Cl)S3)n1 (stereo not given) | 62.5 (≈ 172 µM) | 125 (≈ 344 µM) | 31.2 (≈ 85.9 µM) | 62.5 (≈ 172 µM) | 31.2 (≈ 85.9 µM) | 31.2 (≈ 85.9 µM) | 16 (≈ 44 µM) | 62.5 (≈ 172 µM) | 31.2 (≈ 85.9 µM) | 125 (≈ 344 µM) |
| COc1ccc(C2Nn3c(nnc3-c3nc(C(C)C)cs3)S2)cc1 (stereo not given) | 125 (≈ 348 µM) | 62.5 (≈ 174 µM) | 125 (≈ 348 µM) | 62.5 (≈ 174 µM) | 31.2 (≈ 86.9 µM) | 16 (≈ 44.5 µM) | 125 (≈ 348 µM) |  | 250 (≈ 695 µM) | 62.5 (≈ 174 µM) |
| CC(C)c1csc(-c2nnc3n2NC(c2ccc(N(C)C)cc2)S3)n1 (stereo not given) | 62.5 (≈ 168 µM) | 31.2 (≈ 83.9 µM) | 31.2 (≈ 83.9 µM) | 62.5 (≈ 168 µM) | 16 (≈ 43 µM) | 31.2 (≈ 83.9 µM) | 31.2 (≈ 83.9 µM) | 4 (≈ 10.7 µM) | 125 (≈ 336 µM) | 62.5 (≈ 168 µM) |
| O=C(O)c1cn(C2CC2)c2cc(N3CCNCC3)c(F)cc2c1=O [CIPROFLOXACIN] | ≤ 1 |  |  | ≤ 5 | ≤ 5 | ≤ 5 |  |  | ≤ 1 | ≤ 1 |
| OC(Cn1cncn1)(Cn1cncn1)c1ccc(F)cc1F [FLUCONAZOLE] |  | ≤ 1 | ≤ 1 |  |  |  | ≤ 1 |  |  |  |
| NNC(=O)c1ccncc1 [ISONIAZID] |  |  |  |  |  |  |  | 0.25 (≈ 1.82 µM) |  |  |
| CCn1cc(C(=O)O)c(=O)c2cc(F)c(N3CCNCC3)cc21 [NORFLOXACIN] | ≤ 1 |  |  | ≤ 5 | ≤ 5 | ≤ 5 |  |  | ≤ 1 | ≤ 1 |

Source: ChEMBL document CHEMBL1275278, “Synthesis and pharmacological evaluation of clubbed isopropylthiazole derived triazolothiadiazoles, triazolothiadiazines and mannich bases as potential antimicrobial and antitubercular agents” (Eur J Med Chem, 2010)
